According to paper PMC7108400 (Leukemia research, 2019):
Entries after “also recorded” stand apart in the source; their conditions may differ. Where two headings read alike, the source gives them in different places.

Key:
[1] = system: AML progressed on standard therapy / advanced hematologic malignancies; settings: single agent, cited from earlier work
AML = settings: panobinostat 30 mg combined with azacitidine; cited from earlier work
newly diagnosed AML = settings: cited from earlier work
[2] = system: newly diagnosed primary or secondary high-risk AML; assay: Anti-leukemic efficacy; assay type: in vivo, human; settings: for ORR: 20-mg dose level
[3] = system: AML cell lines and primary AML cells from patients; settings: combination with doxorubicin; cited from earlier work
[4] = system: first relapse or primary refractory AML; settings: cited from earlier work
BRCA1, CHK1, and RAD51 = settings: AML cell lines; cited from earlier work
[5] = Panobinostat plasma pharmacokinetics, cycle 1 day 8, non-compartmental; assay type: in vivo, human; settings: for CL/F / AUC / AUC(0-t) / Vd/F: geometric mean (%CV); for Cmax / AUC / AUC(0-t) / half-life / Tmax / Vd/F: human, plasma, oral; for AUC: AUC0inf; for half-life: T1/2, Median (range); for Tmax: Median (range); for Vd/F: Vz/F
Summary of the method: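 Adults <65 y with newly diagnosed high-risk AML received oral HDAC-inhibitor test compound thrice weekly from day 8, after idarubicin 12 mg/m²/d IV (days 1–3) and ara-C 100 mg/m²/d continuous IV (days 1–7). On cycle 1 day 8, 3 mL blood was drawn pre-dose and at 0.5–28 h. Plasma parameters were derived non-compartmentally; geometric mean (%CV) excluded zero concentrations, and Tmax is median (range).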

[6] = Dose-limiting toxicities and MTD/RP2D determination; assay type: in vivo
[7] = elderly patients (> 65 years), with idarubicin and ara-C
[8] = PAN 20 mg (expansion phase), N=12
[9] = 20 mg, PAN 20 mg (expansion phase), N=10

Cc1[nH]c2ccccc2c1CCNCc1ccc(/C=C/C(=O)NO)cc1 [panobinostat]
Complete remission (CR) ([1]; of 86 patients, 60-mg dose): 2 patients
MTD of panobinostat alone [1]: 60 mg
Grade ≥ 3 AEs (AML): 97%
CR rate (newly diagnosed AML; [7]): 64%
Median time to relapse (newly diagnosed AML; [7]): 17.0 months
MTD of panobinostat (newly diagnosed AML; with 8 mg/m^2 idarubicin (day 1–3) and 100 mg/m^2 ara-C (day 1–7), elderly): 10 mg
Response rate ([2]; 15-mg dose group): 81.8%
CRi ([2]; 15-mg dose group (3 patients)): 27.3%
CR ([2]; 15-mg dose group (6 patients)): 54.5%
ORR ([2]; escalation phase (9 patients)): 60%
ORR ([2]; expansion phase (6 patients)): 50%
Complete remission (CR) ([2]; All patients, N=46): 20 (43.5) n (%)
Complete remission with incomplete blood count recovery (CRi) ([2]; All patients, N=46): 8 (17.4) n (%)
Partial remission (PR) ([2]; All patients, N=46): 2 (4.3) n (%)
Response rate (CR or CRi) ([2]; All patients, N=46): 28 (60.9) n (%)
Treatment failure ([2]; All patients, N=46): 13 (28.3) n (%)
Complete remission (CR) ([2]; PAN 15 mg, N=11): 6 (54.5) n (%)
Complete remission with incomplete blood count recovery (CRi) ([2]; PAN 15 mg, N=11): 3 (27.3) n (%)
Partial remission (PR) ([2]; PAN 15 mg, N=11): 0 (0.0) n (%)
Response rate (CR or CRi) ([2]; PAN 15 mg, N=11): 9 (81.8) n (%)
Treatment failure ([2]; PAN 15 mg, N=11): 1 (9.1) n (%)
Complete remission (CR) [2, 8]: 5 (41.7) n (%)
Complete remission with incomplete blood count recovery (CRi) [2, 8]: 1 (8.3) n (%)
Partial remission (PR) [2, 8]: 1 (8.3) n (%)
Response rate (CR or CRi) [2, 8]: 6 (50.0) n (%)
Treatment failure [2, 8]: 3 (25.0) n (%)
Complete remission (CR) ([2]; PAN 20 mg, N=15): 7 (46.7) n (%)
Complete remission with incomplete blood count recovery (CRi) ([2]; PAN 20 mg, N=15): 2 (13.3) n (%)
Partial remission (PR) ([2]; PAN 20 mg, N=15): 0 (0.0) n (%)
Response rate (CR or CRi) ([2]; PAN 20 mg, N=15): 9 (60.0) n (%)
Treatment failure ([2]; PAN 20 mg, N=15): 6 (40.0) n (%)
Complete remission (CR) ([2]; PAN 25 mg, N=8): 2 (25.0) n (%)
Complete remission with incomplete blood count recovery (CRi) ([2]; PAN 25 mg, N=8): 2 (25.0) n (%)
Partial remission (PR) ([2]; PAN 25 mg, N=8): 1 (12.5) n (%)
Response rate (CR or CRi) ([2]; PAN 25 mg, N=8): 4 (50.0) n (%)
Treatment failure ([2]; PAN 25 mg, N=8): 3 (37.5) n (%)
Re-induction rate (second induction cycle) ([2]; Ten of 46 patients): 22%
Overall response rate (ORR) (CR or CRi) ([2]; all 46 patients): 60.9%
CR with incomplete count recovery (CRi) ([2]; all 46 patients (8 patients)): 17.4%
Complete remission (CR) ([2]; all 46 patients (20 patients)): 43.5%
Event-free survival at 1-year ([2]; all patients): 78.3%
Treatment discontinuation due to disease progression ([2]; all patients (11 patients)): 23.9%
Median overall survival ([2]; current study): not reached
Median duration of response ([2]; inadequate number of events at last censoring): not estimable
Cell death (caspase-dependent apoptosis) [3]: induces cell death
DLTs ([4]; first 2 cohorts, 20 mg and 30 mg thrice weekly): no DLTs occurred
CR/CRi rate ([4]; plus ara-C and mitoxantrone): 46%
RP2D of panobinostat ([4]; with mitoxantrone and ara-C as salvage therapy): 50 mg
SAE: sepsis (1 in 25 mg and 1 in 20 mg expansion groups): 2 patients
Discontinuation, primary reason death (All patients, n=46): 5 (10.9) n (%)
Discontinuation, primary reason death (PAN 15 mg, n=11): 1 (9.1) n (%)
Discontinuation, primary reason death (PAN 20 mg (dose expansion), n=12): 3 (25) n (%)
SAE: infections (all dose groups): 5 patients
On-treatment deaths during the induction phase (all in the 20 mg expansion dose group): 6.5%
Deaths during the study period or within 28 days after the end of treatment (all patients): 6 deaths
Deaths in the induction phase (all patients): 3 deaths
Deaths overall (induction and consolidation) (all patients): 5 deaths
Abdominal pain, Any grade (human, in vivo): 3 (6.5) n (%)
Abdominal pain, Grade 3 or 4 (human, in vivo): 0 (0.0) n (%)
All-grade cardiac events (human, in vivo): 6.5%
Alopecia, Any grade (human, in vivo): 3 (6.5) n (%)
Alopecia, Grade 3 or 4 (human, in vivo): 0 (0.0) n (%)
Anemia, Any grade (human, in vivo): 17 (37.0) n (%)
Anemia, Grade 3 or 4 (human, in vivo): 15 (32.6) n (%)
Anemia, all-grade (human, in vivo): 37%
Decreased appetite, Any grade (human, in vivo): 10 (21.7) n (%)
Decreased appetite, Grade 3 or 4 (human, in vivo): 1 (2.2) n (%)
Decreased appetite, all-grade (human, in vivo): 21.7%
Diarrhea, Any grade (human, in vivo): 25 (54.3) n (%)
Diarrhea, Grade 3 or 4 (human, in vivo): 3 (6.5) n (%)
Discontinuation, primary reason adverse events (human, in vivo): 8 (17.4) n (%)
Discontinued due to AEs (human, in vivo): 15.8%
Dyspepsia, Any grade (human, in vivo): 2 (4.3) n (%)
Dyspepsia, Grade 3 or 4 (human, in vivo): 0 (0.0) n (%)
Fatigue, Any grade (human, in vivo): 8 (17.4) n (%)
Fatigue, Grade 3 or 4 (human, in vivo): 1 (2.2) n (%)
Fatigue, all-grade (human, in vivo): 17.4%
Febrile neutropenia, Any grade (human, in vivo): 17 (37.0) n (%)
Febrile neutropenia, Grade 3 or 4 (human, in vivo): 16 (34.8) n (%)
Febrile neutropenia, all-grade (human, in vivo): 37%
Grade 3 or 4 AEs suspected to be treatment-related (human, in vivo): 73.9%
Hypokalemia, Any grade (human, in vivo): 7 (15.2) n (%)
Hypokalemia, Grade 3 or 4 (human, in vivo): 3 (6.5) n (%)
Left ventricular dysfunction, Any grade (human, in vivo): 3 (6.5) n (%)
Left ventricular dysfunction, Grade 3 or 4 (human, in vivo): 2 (4.3) n (%)
Leukopenia, Any grade (human, in vivo): 2 (4.3) n (%)
Leukopenia, Grade 3 or 4 (human, in vivo): 2 (4.3) n (%)
Leukopenia, all-grade (human, in vivo): 4.3%
Nausea, Any grade (human, in vivo): 18 (39.1) n (%)
Nausea, Grade 3 or 4 (human, in vivo): 0 (0.0) n (%)
Neutropenia, Any grade (human, in vivo): 9 (19.6) n (%)
Neutropenia, Grade 3 or 4 (human, in vivo): 9 (19.6) n (%)
Neutropenia, all-grade (human, in vivo): 19.6%
Patients with AEs (human, in vivo): 84.8%
Pyrexia, Any grade (human, in vivo): 6 (13.0) n (%)
Pyrexia, Grade 3 or 4 (human, in vivo): 0 (0.0) n (%)
SAE: cardiac disorders (human, in vivo): 5 patients
SAE: grade ≥ 3 febrile neutropenia (human, in vivo): 10 patients
Stomatitis, Any grade (human, in vivo): 9 (19.6) n (%)
Stomatitis, Grade 3 or 4 (human, in vivo): 0 (0.0) n (%)
Stomatitis, all-grade (human, in vivo): 19.6%
Thrombocytopenia, Any grade (human, in vivo): 21 (45.7) n (%)
Thrombocytopenia, Grade 3 or 4 (human, in vivo): 21 (45.7) n (%)
Thrombocytopenia, all-grade (human, in vivo): 45.7%
Treatment discontinuation due to AEs (human, in vivo): 17.4%
Vomiting, Any grade (human, in vivo): 10 (21.7) n (%)
Vomiting, Grade 3 or 4 (human, in vivo): 0 (0.0) n (%)
Vomiting, all-grade (human, in vivo): 21.7%
Expression of BRCA1, CHK1, and RAD51 (BRCA1, CHK1, and RAD51): decreases the levels of key proteins BRCA1, CHK1, and RAD51; also recorded: reduce the expression of BRCA1, CHK1, and RAD51
CL/F ([5]; PAN 15 mg, N=10): 295 (54.7) L/h
CL/F ([5]; PAN 20 mg (expansion phase), N=10): 193 (32.3) L/h
CL/F ([5]; PAN 20 mg, N=11): 269 (68.2) L/h
Tmax, Median (range) ([5]; PAN 25 mg, N=8): 2.02 [1.25–4.90] h
CL/F ([5]; PAN 25 mg, N=8): 294 (44.3) L/h
Cmax ([5]; 15 mg): 6.03 ng/mL
AUC ([5]; 15 mg, PAN 15 mg, N=10): 50.8 ng·h/mL
AUC(0-t) ([5]; 15 mg, AUC0–24, PAN 15 mg, N=10): 42.5 ng·h/mL
half-life ([5]; 15 mg, PAN 15 mg, N=10): 8.74 h
Tmax ([5]; 15 mg, PAN 15 mg, N=10): 3 h
Vd/F ([5]; 15 mg, PAN 15 mg, N=10): 3920 L
Cmax ([5]; 20 mg): 15 ng/mL
AUC [5, 9]: 103 ng·h/mL
AUC ([5]; 20 mg, PAN 20 mg, N=11): 74.3 ng·h/mL
AUC(0-t) ([5]; 20 mg, AUC0–24, PAN 20 mg (expansion phase), N=10): 92.7 ng·h/mL
AUC(0-t) ([5]; 20 mg, AUC0–24, PAN 20 mg, N=11): 62.6 ng·h/mL
half-life [5, 9]: 7.94 h
half-life ([5]; 20 mg, PAN 20 mg, N=11): 9.7 h
Tmax [5, 9]: 1.98 h
Tmax ([5]; 20 mg, PAN 20 mg, N=11): 1.05 h
Vd/F [5, 9]: 1810 L
Vd/F ([5]; 20 mg, PAN 20 mg, N=11): 3790 L
Cmax ([5]; 25 mg): 11.2 ng/mL
AUC ([5]; 25 mg, PAN 25 mg, N=8): 85 ng·h/mL
AUC(0-t) ([5]; 25 mg, AUC0–24, PAN 25 mg, N=8): 74.6 ng·h/mL
half-life ([5]; 25 mg, PAN 25 mg, N=8): 7.81 h
Vd/F ([5]; 25 mg, PAN 25 mg, N=8): 3360 L
Patients who experienced DLTs during induction ([6]; human, in vivo): 7 patients
Recommended phase 2 dose (RP2D) of panobinostat ([6]; human, in vivo): 20 mg
MTD ([6]; patients 18–65 years, staggered schedule with idarubicin and ara-C): not reached
